These results are taken from PubChem BioAssay.

Experiment [1] can be described thus: inhibitors of TNFa-induced NFkB p65 translocation, primary screen, imaging, HUVEC, MLSMR starter and 10KST1 sets (AID 438;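 active = inhibition above 20% together with a positive visual image hit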;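 also: compound added about 3h40 before a 20 min TNFalpha stimulation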;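 as to inhibition: signal is the nuclear over cytoplasmic p65 intensity ratio per well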). The settings on record: HUVEC TNFa-induced p65 nuclear translocation; cell count: measured here: nuclei count (cytotoxicity indicator), at 2.08 µM; inhibition: at 2 µM, stronger effect = higher value, 0% TNFa-plus-vehicle, 100% no-TNFa wells.
Experiment [2] is described as follows: inhibitors of E-selectin induction by TNFa, primary screen, imaging, HUVEC, immunofluorescence, MLSMR starter and 10KST1 sets (AID 487;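 active = visually confirmed hit in the image check and inhibition above 20%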;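 as to inhibition: signal is fraction of cell area covered by stained E-selectin grains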;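 as to nuclei count: 100% = median nuclei count of all wells on the same plate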). To be noted: HUVEC TNFalpha-induced E-selectin immunofluorescence imaging, at 2 µM; inhibition: stronger effect = higher value; nuclei count: measured here: cell number, toxicity.
A short description of experiment [3]: DUSP6 inhibitors restoring Erk phosphorylation by chemical complementation, primary imaging in DUSP6-transfected HeLa (AID 609;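 active = compounds giving at least 50% inhibition in the cell-based MKP-3 phosphatase rescue imaging test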;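 as to inhibition: phospho-Erk level distribution per well compared with pooled transfected vehicle control wells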). The settings on record: HeLa MKP-3 transfected, phospho-Erk imaging KS statistic, at 10 µM, cells stimulated with TPA for 15 min.
In experiment [4] the target is Dual specificity protein phosphatase 6 (Homo sapiens) (UniProt Q16828). Described as above. To be noted: HeLa MKP-3 transfected, phospho-Erk imaging KS statistic; at 10 µM; stronger effect = higher value; cells stimulated with TPA for 15 min.
In experiment [5] the target is Voltage-gated potassium channel subunit beta-2 (Rattus norvegicus) (UniProt P62483). Briefly: KvBeta enzyme negative modulators, primary screen, biochemical, NADPH fluorescence (AID 622;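 active = fluorescence slope higher than the sample average by over 3 SD, cut at about -0.22 in these data, passing the limit was not always enough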;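 also: slope of raw intensity against log time taken from 70 to 1610 s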). To be noted: recombinant KvBeta, 4-cyanobenzaldehyde reduction, at 10 µM, stronger effect = higher value.
Experiment [6] shares this target. Briefly: KvBeta positive modulators, primary screen, biochemical, NADPH fluorescence (AID 623;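 active = NADPH fluorescence slope more negative than the mean of all samples by about 3 SD, 99.7% confidence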;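 also: fluorescence intensity change per second fitted from 20 to 320 s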). The settings on record: Recombinant KvBeta, NADPH fluorescence decrease slope, 10 min; at 10 µM; stronger effect = lower value.
In experiment [7] the target is Muscarinic acetylcholine receptor M4 (Homo sapiens) (UniProt P08173). Nature of the experiment: compounds altering M4/GIRK thallium flux, either direction, primary screen, M4 allosteric agonist project, cell-based, HEK293 M4/GIRK, BTC-AM (AID 625;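 active = fluorescence slope after compound addition differing from the mean of all tested samples at 99.7% confidence, mostly higher but some lower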;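 also: thallium influx through GIRK channels coupled to M4 in HEK293 cells with BTC-AM dye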). The settings on record: at 10 µM, actives lie on both sides. In outline: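 Material: HEK293 cells with M4 receptor and GIRK channels; Times: cells overnight at 37 °C, BTC-AM loading 1 h, reads 2 min total; Technique: kinetic BTC-AM fluorescence sampled at 1 Hz, 10 s pre-addition baseline; Read-out basis: slope over 15–24 s of trace normalized to starting intensity; Controls: carbachol positive, DMSO negative.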

Experiment [8] is described as follows: inhibitors of larval lipid processing in zebrafish, primary screen, whole organism, PED6 fluorescence, gall bladder and intestine (AID 686;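 active = a full or partial loss of lipid-probe fluorescence in the fish gall bladder, intestine or both, judged by eye; inactive = no fluorescence loss, or compound toxic to the fish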;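 also: larvae 5 to 7 days old with five fish per well; signal comes from phospholipase A2 cleavage of quenched PED6 carried via bile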). The settings on record: Zebrafish larvae PED6 lipid processing, fluorescence scoring; screened at 20 µM (by protocol). In outline: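 Incubation: overnight exposure of larvae to compound plus PED6 / Test system: live zebrafish larvae aged 5-7 days, whole organism / Amount: 5 larvae per well / Read-out basis: visual per-well fluorescence inhibition score / Signal: visual fluorescence microscopy scoring of gall bladder, gut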

The nature of experiment [9]: inhibitors of Chlamydomonas gravitaxis, primary screen, whole organism, Chlamydomonas reinhardtii, WT vs cilia-less mutant, absorbance, 96-well (AID 463189).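 Also: 0% = wild type cc124 cells in DMSO and 100% = ciliumless bld1 mutant cells.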 The settings on record: OD600 absorbance, 2 days, at 10 µM, stronger effect = higher value.
Where [10] appears, read: measured here: cell density z-score.
Where [11] appears, read: measured here: nuclear c-Myc green intensity z-score.
[12] abbreviates: measured here: nuclear pErk red intensity z-score, stronger effect = higher value.

Calls of active or inactive are those of the source.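 The calls were made as follows, unless noted: active = inhibition at or above 50% relative to wild type and mutant plate controls; inactive = inhibition below 50%.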

Voltage-gated potassium channel subunit beta-2 (Rattus norvegicus), sequence (P62483 whole entry, looked up): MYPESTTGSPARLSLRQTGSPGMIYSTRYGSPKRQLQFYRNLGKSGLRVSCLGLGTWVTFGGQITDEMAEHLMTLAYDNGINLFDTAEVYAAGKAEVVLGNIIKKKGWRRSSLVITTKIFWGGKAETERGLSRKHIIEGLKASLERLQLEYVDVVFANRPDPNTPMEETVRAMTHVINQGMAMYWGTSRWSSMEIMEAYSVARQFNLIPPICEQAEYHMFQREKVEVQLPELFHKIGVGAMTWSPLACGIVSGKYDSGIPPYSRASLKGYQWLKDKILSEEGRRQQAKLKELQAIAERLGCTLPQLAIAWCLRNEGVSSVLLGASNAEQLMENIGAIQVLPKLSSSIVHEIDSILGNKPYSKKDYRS
Dual specificity protein phosphatase 6 (Homo sapiens), sequence (Q16828 whole entry, looked up): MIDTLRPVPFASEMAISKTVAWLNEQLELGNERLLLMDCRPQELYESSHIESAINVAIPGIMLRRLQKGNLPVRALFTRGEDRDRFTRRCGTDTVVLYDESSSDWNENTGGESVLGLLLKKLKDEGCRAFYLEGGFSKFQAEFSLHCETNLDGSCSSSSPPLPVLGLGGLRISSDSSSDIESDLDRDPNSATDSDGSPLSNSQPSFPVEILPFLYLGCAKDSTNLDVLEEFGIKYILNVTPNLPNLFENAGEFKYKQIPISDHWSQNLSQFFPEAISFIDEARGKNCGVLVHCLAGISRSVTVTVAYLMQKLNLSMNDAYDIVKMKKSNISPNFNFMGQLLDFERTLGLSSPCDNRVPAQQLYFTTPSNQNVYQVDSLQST
Muscarinic acetylcholine receptor M4 (Homo sapiens), sequence (P08173 whole entry, looked up): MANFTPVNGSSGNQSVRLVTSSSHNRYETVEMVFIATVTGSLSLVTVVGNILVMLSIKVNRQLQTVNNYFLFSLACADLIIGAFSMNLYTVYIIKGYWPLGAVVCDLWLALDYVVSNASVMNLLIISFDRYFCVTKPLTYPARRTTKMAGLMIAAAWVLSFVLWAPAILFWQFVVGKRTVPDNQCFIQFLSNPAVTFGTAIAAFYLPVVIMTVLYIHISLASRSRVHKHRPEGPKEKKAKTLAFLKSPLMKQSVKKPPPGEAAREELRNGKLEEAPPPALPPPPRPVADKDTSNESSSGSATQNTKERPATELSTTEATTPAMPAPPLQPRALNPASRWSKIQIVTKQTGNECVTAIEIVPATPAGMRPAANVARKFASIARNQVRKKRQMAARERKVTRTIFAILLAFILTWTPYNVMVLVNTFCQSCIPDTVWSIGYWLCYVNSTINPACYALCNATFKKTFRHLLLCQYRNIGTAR

As for `COCc1n[nH]c(=S)n1-c1cccc2ccccc12`, the cell count in experiment [1] came out at 533. The inhibition in [1] was -1.3% (inactive); in [2] it was -25.8% (inactive); in [4], 5.95% (inactive); in experiment [9], 4.29% (inactive). The molecule also showed a nuclei count in experiment [2] of 173%. Moreover, the values for the z-score in [3] (setting [10]), in [3] (setting [11]) and in experiment [3] (setting [12]) were 0.455, 0.388 and 0.964, respectively. Besides, the fluorescence slope in [5] was -0.415 (inactive); in [7], 0.00527 (inactive). The NADPH fluorescence slope in [6] was -4.6e-05 (inactive). Also, the call in experiment [8] was inactive.

As to `O=C(NCCCNCc1ccccc1)/C(=N\O)c1ccccc1`, the cell count in experiment [1] came out at 518. Also, the inhibition in experiment [1] was -4.7% (inactive); in experiment [2] it was -1% (inactive); in experiment [4], 15.9% (inactive); in experiment [9] it was 7.18% (inactive). The molecule also returned a nuclei count in experiment [2] of 164%. Besides, the z-score in experiment [3] (setting [10]) was -0.176; in [3] (setting [11]), 1.16; in experiment [3] (setting [12]) it was 0.402. For the same molecule, the fluorescence slope was -0.401 (inactive) in experiment [5] and 0.00368 (inactive) in experiment [7]. The NADPH fluorescence slope in [6] is -5.4e-05 (inactive). The result in experiment [8] was inactive.

On to `CCSc1nnc(NC(=O)NCC(F)(F)F)s1`, for which, in [1], the cell count worked out at 580. Besides, the inhibition was -4.9% (inactive) in [1], 31.5% (inactive) in [2], 9.07% (inactive) in experiment [4] and -11.4% (inactive) in experiment [9]. In experiment [2], the nuclei count was 96.4%. Also, the z-score in experiment [3] (setting [10]) is 1.02; in [3] (setting [11]) it was -0.999; in [3] (setting [12]), -0.913. The figures for the fluorescence slope in [5] and in [7] were -0.469 (inactive) and 0.00649 (inactive), respectively. The NADPH fluorescence slope in [6] was -3.9e-05 (inactive). In [8], the call was inactive.

For the molecule `O=C(NCCCn1ccnc1)c1cccnc1`, the cell count in experiment [1] is 412. Besides, the inhibition in [1] was -1% (inactive); in [2], -143% (inactive); in [4], 5.65% (inactive); in experiment [9], 0.663% (inactive). Also, the nuclei count in experiment [2] came to 187%. Further, the values for the z-score in [3] (setting [10]), in experiment [3] (setting [11]) and in experiment [3] (setting [12]) were -0.692, 0.968 and -0.483, respectively. In addition, the fluorescence slope is -0.459 (inactive) in experiment [5] and 0.00592 (inactive) in experiment [7]. The NADPH fluorescence slope in experiment [6] was -0.000144 (inactive). Also, the outcome in experiment [8] was inactive.

On to `Cc1cc(=O)oc(C)c1C(=O)NCCC1=CCCCC1`, for which the cell count in experiment [1] was 603. Further, the inhibition in experiment [1] was -7.1% (inactive); in [2] it was -25.9% (inactive); in experiment [4], 1.63% (inactive); in experiment [9], -3.01% (inactive). In experiment [2], the nuclei count was 114%. The z-score was -1.14 in experiment [3] (setting [10]), 1.4 in experiment [3] (setting [11]) and 1.29 in [3] (setting [12]). The fluorescence slope in experiment [5] is -0.415 (inactive); in experiment [7] it was 0.00474 (inactive). Besides, the NADPH fluorescence slope in [6] is -3.7e-05 (inactive). Moreover, in [8], the outcome was inactive.

`COCC(C)Nc1ncnc2c1cnn2-c1ccc(Cl)cc1` (stereo not drawn): in [1], the cell count was found to be 607. Besides, the inhibition in experiment [1] is -19.2% (inactive); in [2], -34.4% (inactive); in [4], 3.42% (inactive); in experiment [9], 18.7% (inactive). In experiment [2], the nuclei count was 170%. The figures for the z-score in experiment [3] (setting [10]), in experiment [3] (setting [11]) and in experiment [3] (setting [12]) were 1.51, -0.865 and 0.282, respectively. Besides, the fluorescence slope in experiment [5] is -0.398 (inactive); in experiment [7] it was 0.00516 (inactive). Besides, the NADPH fluorescence slope in experiment [6] is -1.2e-05 (inactive). Moreover, the molecule was classed as inactive in experiment [8].

As for `COc1cccc(NC(=O)c2cc(C(=O)Nc3cccc(OC)c3)n(C)n2)c1`, in experiment [1], the cell count was found to be 589. The inhibition is 5.1% (inactive) in [1], -73.5% (inactive) in [2], 1.12% (inactive) in experiment [4] and -5.34% (inactive) in experiment [9]. In addition, the nuclei count in [2] was found to be 108%. Besides, the z-score in experiment [3] (setting [10]) is -0.897; in [3] (setting [11]), 0.197; in experiment [3] (setting [12]), 0.57. The fluorescence slope is -0.504 (inactive) in experiment [5] and 0.00667 (inactive) in [7]. In [6], the NADPH fluorescence slope was -3.5e-05 (inactive). The call in experiment [8] was inactive.

Regarding `Cn1c(=O)c2c(nc(Br)n2Cc2ccc3ccccc3c2)n(C)c1=O`, the cell count in experiment [1] turned out to be 623. For the same molecule, the inhibition in [1] is -9.2% (inactive); in experiment [2], -12.5% (inactive); in [4], -8.95% (inactive); in experiment [9], 5.52% (inactive). This molecule showed a nuclei count in experiment [2] of 163%. The z-score in [3] (setting [10]) was -0.362; in experiment [3] (setting [11]), -0.997; in [3] (setting [12]) it was 0.811. The fluorescence slope in experiment [5] is -0.5 (inactive); in experiment [7], 0.00605 (inactive). In addition, the NADPH fluorescence slope in experiment [6] is -5.2e-05 (inactive). Moreover, in experiment [8], the outcome was inactive.

On to `Cc1cc(=O)oc(C)c1C(=O)NC12CC3CC(CC(C3)C1)C2`, for which the cell count in [1] worked out at 739. For the same molecule, the inhibition in [1] was -12.2% (inactive); in experiment [2] it was -66.8% (inactive); in experiment [4], -6.48% (inactive); in experiment [9] it was 6.04% (inactive). The nuclei count in [2] worked out at 166%. Besides, the z-score in experiment [3] (setting [10]) is -0.0351; in experiment [3] (setting [11]) it was 0.102; in experiment [3] (setting [12]) it was 0.73. For the same molecule, the figures for the fluorescence slope in [5] and in experiment [7] were -0.455 (inactive) and 0.00545 (inactive), respectively. Moreover, in experiment [6], the NADPH fluorescence slope was -5.7e-05 (inactive). In [8], the outcome was inactive.

On to `CC(C)CCNc1nc2c(cc1C#N)COC(C)(C)C2`, for which, in experiment [1], the cell count turned out to be 536. Also, the inhibition in experiment [1] is -6.5% (inactive); in experiment [2] it was -22.1% (inactive); in experiment [4], 22.1% (inactive); in experiment [9], -19.8% (inactive). This molecule displayed a nuclei count in [2] of 143%. Also, the figures for the z-score in [3] (setting [10]), in [3] (setting [11]) and in experiment [3] (setting [12]) were 1.89, -0.595 and -1.16, respectively. The fluorescence slope in [5] was -0.426 (inactive); in [7], 0.00455 (inactive). The NADPH fluorescence slope in experiment [6] was -5.9e-05 (inactive). The molecule was called inactive in experiment [8].

As to `Cn1c[n+](C)cc1/C=N/O`, the cell count in experiment [1] was found to be 710. Moreover, the inhibition is -2% (inactive) in experiment [1], -108% (inactive) in [2], 0.671% (inactive) in experiment [4] and -4.46% (inactive) in experiment [9]. In experiment [2], the nuclei count is 159%. In addition, the z-score in [3] (setting [10]) was -0.468; in experiment [3] (setting [11]), 0.134; in experiment [3] (setting [12]) it was -0.77. The fluorescence slope in experiment [5] was -0.459 (inactive); in experiment [7], 0.00537 (inactive). Further, the NADPH fluorescence slope in experiment [6] was -6.2e-05 (inactive). Further, the molecule was called inactive in experiment [8].

For orientation: inhibition means the drop in the measured response relative to a control, in per cent.
